# ChEMBL document CHEMBL1177860, “Design, synthesis, and pharmacological evaluation of the aqueous prodrugs of desmethyl anethole trithione with hepatoprotective activity” (Eur J Med Chem, 2010)
# Legend:
# [1] = Chemical stability in phosphate buffer solution at pH 1.10 to 6.84 at 60 degC up to 24 hrs by HPLC analysis; assay type: physicochemical; details: pH 1.1, 24 h
# Summary of the method: (§1)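 Phosphate buffers at pH 1.10, 4.02, 6.84, 9.14 and 12.02, held at 37 °C and at 60 °C. Remaining compound quantified by HPLC at 0, 1, 2, 4, 8, 16 and 24 h.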
# [2] = Aqueous solubility in water after 24 hrs by HPLC analysis; assay type: physicochemical
# Summary of the method: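 Water (10 mL) added to the solid; sonicated 5 min, then stirred 24 h in a 25 °C water bath. Centrifuged at 10 000 rpm for 10 min, supernatant membrane-filtered and quantified by HPLC.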
# [3] = system: Mus musculus; test: Hepatoprotective activity in Kunming mouse assessed as reduction of CCL4-induced increase of serum ALT level at 4 mg/kg, ip administered 0.5 hrs before CCL4 challenge measured after 16 hrs; assay type: functional; details: route intraperitoneal
# Summary of the method: (§2)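 Adult male Kunming mice (20–22 g), fasted the day before, in groups of ten. Compound given ip at 1, 2 or 4 mg/kg, followed 0.5 h later by ip CCl₄ (5 mL/kg as 0.2% peanut oil solution). Controls: saline alone, and CCl₄ alone. Orbital blood taken at 16 h; serum assayed for ALT and AST. Mean ± S.D., compared with the CCl₄ group.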
# [4] = system: Mus musculus; test: Hepatoprotective activity in Kunming mouse assessed as reduction of CCL4-induced increase of serum AST level at 1 mg/kg, ip administered 0.5 hrs before CCL4 challenge measured after 16 hrs; assay type: functional; details: route intraperitoneal; summary of the method: as §2
# [5] = system: Plasma; test: Stability in mouse plasma up to 12 hrs by HPLC analysis; assay type: ADME, cell-free
# Summary of the method: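 Aqueous compound solution (1.0 mL, 50 stock) added to 5 mL mouse plasma, kept at 37 ± 1 °C. 200 aliquots taken at 0, 1, 2, 4, 8 and 12 h, mixed with 400 acetonitrile for 5 min, centrifuged at 10 000 rpm for 5 min, and supernatant analysed by HPLC.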
# [6] = system: Mus musculus; test: Hepatoprotective activity in Kunming mouse assessed as reduction of CCL4-induced increase of serum ALT level at 2 mg/kg, ip administered 0.5 hrs before CCL4 challenge measured after 16 hrs; assay type: functional; details: route intraperitoneal; summary of the method: as §2
# [7] = system: Mus musculus; test: Hepatoprotective activity in Kunming mouse assessed as reduction of CCL4-induced increase of serum ALT level at 1 mg/kg, ip administered 0.5 hrs before CCL4 challenge measured after 16 hrs; assay type: functional; details: route intraperitoneal; summary of the method: as §2
# [8] = system: Mus musculus; test: Hepatoprotective activity in Kunming mouse assessed as reduction of CCL4-induced increase of serum AST level at 4 mg/kg, ip administered 0.5 hrs before CCL4 challenge measured after 16 hrs; assay type: functional; details: route intraperitoneal; summary of the method: as §2
# [9] = Chemical stability in phosphate buffer solution at pH 1.10 to 12.02 at 37 degC up to 24 hrs by HPLC analysis; assay type: physicochemical; details: pH 1.1, 24 h; summary of the method: as §1
# [10] = system: Mus musculus; test: Hepatoprotective activity in Kunming mouse assessed as reduction of CCL4-induced increase of serum AST level at 2 mg/kg, ip administered 0.5 hrs before CCL4 challenge measured after 16 hrs; assay type: functional; details: route intraperitoneal; summary of the method: as §2
# [11] = system: Mus musculus; test: In vivo metabolic stability in Kunming mouse assessed as 5-(4-hydroxyphenyl)-3H-1,2-dithiole-3-thione level in plasma at 10 mg/kg, ip measured up to 8 hrs by HPLC analysis; assay type: ADME, organism-based; design: dose 10 mg/kg, route intraperitoneal
# Summary of the method: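 Male Kunming mice, ten groups of four, given 10.00 mg/kg ip. Orbital blood (0.5 mL) taken into heparinized tubes at 0.02–8 h. Plasma precipitated with 2 volumes acetonitrile, sonicated, centrifuged, and analysed by HPLC at 354 nm. Plasma calibration curve spans 0.05–31.11 with six points; QC at three levels.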
Stability [1],solubility at 24 h [2],Stability [5],Stability [9],Stability [11],Compound,Activity [3],Activity [4],Activity [6],Activity [7],Activity [8],Activity [10]
Stable,> 20000 µg/mL,Stable,Stable,–,Cl.S=c1cc(-c2ccc(OCCN3CCCC3)cc2)ss1,561.5 IU/L,501.2 IU/L,535.9 IU/L,416.6 IU/L,607.8 IU/L,582.9 IU/L
Stable,< 10 µg/mL,Stable,Stable,–,COc1ccc(-c2cc(=S)ss2)cc1 [ANETHOLTRITHION],177.2 IU/L,269.6 IU/L,112.4 IU/L,150.7 IU/L,407.1 IU/L,265.9 IU/L
Stable,> 20000 µg/mL,Stable,Stable,Stable,CN(C)CCOc1ccc(-c2cc(=S)ss2)cc1.Cl,171.6 IU/L,310.9 IU/L,109.7 IU/L,216.5 IU/L,284.1 IU/L,215.7 IU/L
Stable,> 20000 µg/mL,Stable,Stable,–,Cl.S=c1cc(-c2ccc(OCCN3CCOCC3)cc2)ss1,457.7 IU/L,851.7 IU/L,468 IU/L,595.4 IU/L,824.9 IU/L,552.5 IU/L
Stable,3500 µg/mL,Stable,Stable,–,CC[N+](CC)(CC)CCOc1ccc(-c2cc(=S)ss2)cc1.[Br-],–,–,–,–,–,–
Stable,2300 µg/mL,Stable,Stable,–,S=c1cc(-c2ccc(OCC[n+]3ccccc3)cc2)ss1.[Br-],685 IU/L,559.2 IU/L,630.1 IU/L,426.1 IU/L,784.3 IU/L,617.8 IU/L
Stable,> 20000 µg/mL,Stable,Stable,–,Cl.S=c1cc(-c2ccc(OCCN3CCCCC3)cc2)ss1,382.9 IU/L,920.6 IU/L,259.6 IU/L,169.3 IU/L,423.9 IU/L,416.8 IU/L
Stable,2800 µg/mL,Stable,Stable,–,CN(C)c1cc[n+](CCOc2ccc(-c3cc(=S)ss3)cc2)cc1.[Br-],–,–,–,–,–,–
Stable,< 130 µg/mL,Stable,Stable,–,Oc1ccc(-c2cc(=S)ss2)cc1,–,–,–,–,–,–
